The text below walks through data of ChEMBL document CHEMBL1138253, “Cytotoxic and apoptotic activities of novel amino analogues of boswellic acids” (2007).

The test system of test [1] is COLO 205. Put plainly: Cytotoxicity against human Colo205 cells at 1 uM after 48 hrs. It is filed as functional. Conditions: COLO 205, 48 h. The procedure, abridged: (§1)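 SRB growth assay. DMSO stock (1 × 10^-2 M) diluted in RPMI-1640 (2 mM glutamine, pH 7.4, 10% FCS, antibiotics). Trypsinized subconfluent cells with >97% viability (trypan blue) seeded at 10^5 cells/ml and grown 24 h, then exposed to compound 48 h at 37 °C, 5% CO2. Fixed with TCA at 4 °C for 1 h, stained with 0.4% SRB, solubilized in 0.01 M Tris pH 10.4, OD read at 540 nm. Run in triplicate; mean of three experiments.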

Test [2] can be described thus: Cytotoxicity against human 502713 cells at 1 uM after 48 hrs. In kind it is functional. As to conditions: Homo sapiens, 502713, 48 h. The procedure, abridged:
as §1

Test [3] has as its system MCF7. The test can be described thus: Cytotoxicity against human MCF7 cells at 1 uM after 48 hrs. Conditions: MCF7, 48 h. In kind it is functional. In a few lines: as §1
The subject of test [4] is SW-620. Put plainly: Cytotoxicity against human SW620 cells at 1 uM after 48 hrs. It is filed as functional. As to conditions: SW-620, 48 h. In a few lines:
as §1

Test [5] has as its system DU-145. The test can be described thus: Cytotoxicity against human DU145 cells at 1 uM after 48 hrs. It is filed as functional. Conditions: DU-145, 48 h. In a few lines: as §1
Test [6] has as its system HL-60. The test can be described thus: Induction of apoptosis in human HL60 cells assessed as nucleosomal DNA fragmentation at 1 uM after 6 hrs. In kind it is functional, cell-based. In a few lines: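 HL-60 cells (2 × 10^6/3 ml) exposed to 1 µM compound for 6 h, with camptothecin as positive control and DMSO vehicle in untreated controls. DNA was extracted and run on 1.8% agarose gel to look for laddering.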

In test [7] the test system is MCF7. Put plainly: Cytotoxicity against human MCF7 cells at 10 uM after 48 hrs. In kind it is functional. As to conditions: MCF7, 48 h. In a few lines: as §1
For test [8], the system named is HT-29. The test can be described thus: Cytotoxicity against human HT29 cells at 10 uM after 48 hrs. As to conditions: HT-29, 48 h. It is filed as functional. The procedure, abridged: as §1
The subject of test [9] is SW-620. The test can be described thus: Cytotoxicity against human SW620 cells at 10 uM after 48 hrs. In kind it is functional. As to conditions: SW-620, 48 h. In a few lines:
as §1

In test [10] the test system is DU-145. Put plainly: Cytotoxicity against human DU145 cells at 10 uM after 48 hrs. In kind it is functional. As to conditions: DU-145, 48 h. In a few lines: as §1
The nature of test [11]: Cytotoxicity against human 502713 cells at 10 uM after 48 hrs. In kind it is functional. As to conditions: Homo sapiens, 502713, 48 h. The procedure, abridged: as §1
The subject of test [12] is MCF7. Put plainly: Cytotoxicity against human MCF7 cells at 50 uM after 48 hrs. As to conditions: MCF7, 48 h. In kind it is functional. In a few lines:
(§2)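 Stock 1 × 10^-2 M in DMSO, diluted in RPMI-1640 (2 mM glutamine, pH 7.4, 10% FCS, penicillin/streptomycin). Cells grown at 37 C, 5% CO2; subconfluent cells trypsinised, >97% viable by trypan blue. Seeded at 10^5 cells/ml, grown 24 h, then exposed 48 h. TCA fixation at 4 C for 1 h, sulforhodamine B staining, Tris pH 10.4 solubilisation, OD 540 nm. Triplicate; mean of three experiments.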

Test [13] has as its system HT-29. The test can be described thus: Cytotoxicity against human HT29 cells at 50 uM after 48 hrs. Conditions: HT-29, 48 h. In kind it is functional. In a few lines:
as §2

Test [14] is described as follows: Cytotoxicity against human 502713 cells at 50 uM after 48 hrs. It is filed as functional. Conditions: Homo sapiens, 502713, 48 h. The procedure, abridged:
as §2

The subject of test [15] is DU-145. Put plainly: Cytotoxicity against human DU145 cells at 50 uM after 48 hrs. In kind it is functional. Conditions: DU-145, 48 h. In a few lines:
as §2

For test [16], the system named is SW-620. The test can be described thus: Cytotoxicity against human SW620 cells at 50 uM after 48 hrs. Conditions: SW-620, 48 h. In kind it is functional. In a few lines: as §2

For orientation: inhibition means the drop in the measured response relative to a control, in per cent.

Activity calls are given as the source filed them. The calls are words filed in the database; no cut-off is given here.

With `COc1cccc2c1C(=O)c1c(O)c3c(c(O)c1C2=O)C[C@@](O)(C(=O)CO)C[C@@H]3O[C@H]1C[C@H](N)[C@H](O)[C@H](C)O1` [DOXORUBICIN], the inhibition at 1 µM in test [1] is 62%; in test [2], 5%; in test [3], 74%; in test [4] it was 36%; in [5] it was 56%.
As for `CC(=O)O[C@@H]1CC[C@]2(C)[C@H]3CC=C4[C@@H]5[C@@H](C)[C@H](C)CC[C@]5(C)CC[C@@]4(C)[C@]3(C)CC[C@H]2[C@@]1(C)N`, the inhibition at 1 µM came to 34% in test [1]; 6% in test [2]; 0% in test [3]; 18% in test [4]; 0% in test [5]. The result in test [6] was Active. Besides, the inhibition at 10 µM in [7] came to 10%; in [8], 44%; in test [9], 80%; in test [10] it was 92%; in test [11] it was 96%.
Take `C[C@H]1[C@H](C)CC[C@]2(C)CC[C@]3(C)C(=CC[C@@H]4[C@@]5(C)CC[C@@H](O)[C@](C)(N)[C@@H]5CC[C@]43C)[C@H]12`: the inhibition at 1 µM in [1] was found to be 30%; in [2], 35%; in test [3], 0%; in test [4], 45%; in test [5] it was 3%. The outcome in test [6] was Active. Moreover, the inhibition at 10 µM came to 42% in test [7]; 79% in [8]; 73% in test [9]; 82% in test [10]; 99% in [11].
As for `O=c1[nH]cc(F)c(=O)[nH]1` [FLUOROURACIL], the inhibition at 50 µM in [12] is 20%; in [13], 36%; in test [14], 25%; in test [15], 31%; in [16], 41%.
On to `C[C@H]1[C@H](C)CC[C@]2(C)CC[C@]3(C)C(=CC(=O)[C@@H]4[C@@]5(C)CC[C@H](O)[C@](C)(C(=O)O)[C@@H]5CC[C@]43C)[C@H]12`, for which the inhibition at 10 µM in [7] is 16%; in [8], 0%; in [9], 1%; in [10], 3%; in [11] it was 27%.
On the same counts, the results for `C[C@H]1[C@H](C)CC[C@]2(C)CC[C@]3(C)C(=CC[C@@H]4[C@@]5(C)CC[C@H](O)[C@](C)(C(=O)O)[C@@H]5CC[C@]43C)[C@H]12` are 18%, 11%, 15%, 1% and 18%.
In the same order, the values of `CC(=O)O[C@@H]1CC[C@@]2(C)[C@@H](CC[C@]3(C)[C@@H]2CC=C2[C@@H]4[C@@H](C)[C@H](C)CC[C@]4(C)CC[C@]23C)[C@@]1(C)C(=O)O` are 0%, 36%, 5%, 0% and 20%.
In the same order, the values of `CC(=O)O[C@@H]1CC[C@@]2(C)[C@@H](CC[C@]3(C)[C@@H]2C(=O)C=C2[C@@H]4[C@@H](C)[C@H](C)CC[C@]4(C)CC[C@]23C)[C@@]1(C)C(=O)O` [AKBA] are 12%, 24%, 2%, 10% and 8%.
As for `CCCC(=O)N[C@]1(C)[C@@H]2CC[C@]3(C)[C@H](CC=C4[C@@H]5[C@@H](C)[C@H](C)CC[C@]5(C)CC[C@]43C)[C@@]2(C)CC[C@H]1OC(=O)CCC`, the inhibition at 10 µM is 0% in [7]; 0% in test [8]; 0% in test [9]; 0% in test [10]; 7% in test [11].
For the compound `CC(=O)O[C@H]1CC[C@@]2(C)[C@@H](CC[C@]3(C)[C@@H]2CC=C2[C@@H]4[C@@H](C)[C@H](C)CC[C@]4(C)CC[C@]23C)[C@@]1(C)C(=O)O`, the inhibition at 10 µM stood at 15% in test [7]; 17% in [8]; 20% in test [9]; 0% in test [10]; 12% in [11].
On to `CC[C@@]1(O)C(=O)OCc2c1cc1n(c2=O)Cc2cc3ccccc3nc2-1`, for which the outcome in [6] was Active.
`CC(=O)O[C@H]1C(=O)[C@@]2(C)[C@H]([C@H](OC(=O)c3ccccc3)[C@]3(O)C[C@H](OC(=O)[C@H](O)[C@@H](NC(=O)c4ccccc4)c4ccccc4)C(C)=C1C3(C)C)[C@]1(OC(C)=O)CO[C@@H]1C[C@@H]2O` [PACLITAXEL]: the inhibition at 10 µM in test [7] stood at 46%; in test [8], 76%; in test [9], 41%; in [10] it was 53%; in [11], 26%.
In the same order, the values of `CO[C@@]12[C@H](COC(N)=O)C3=C(C(=O)C(C)=C(N)C3=O)N1C[C@@H]1N[C@@H]12` [MITOMYCIN] are 78%, 63%, 67%, 56% and 84%.
As for `C[C@H]1[C@H](C)CC[C@]2(C)CC[C@]3(C)C(=CC(=O)[C@@H]4[C@@]5(C)CC[C@@H](O)[C@](C)(N)[C@@H]5CC[C@]43C)[C@H]12`, the inhibition at 1 µM in test [1] was 48%; in test [2], 48%; in test [3], 0%; in test [4] it was 75%; in test [5], 16%. Also, the result in [6] was Active. Also, the inhibition at 10 µM stood at 44% in test [7]; 71% in [8]; 87% in test [9]; 94% in test [10]; 86% in test [11].
Regarding `CC(=O)O[C@H]1CC[C@@]2(C)[C@@H](CC[C@]3(C)[C@@H]2C(=O)C=C2[C@@H]4[C@@H](C)[C@H](C)CC[C@]4(C)CC[C@]23C)[C@@]1(C)C(=O)O`, the inhibition at 10 µM was determined as 21% in test [7]; 19% in [8]; 0% in test [9]; 0% in test [10]; 23% in [11].
On to `CC(=O)O[C@@H]1CC[C@@]2(C)[C@@H](CC[C@]3(C)[C@@H]2CC=C2[C@@H]4[C@@H](C)[C@H](C)CC[C@]4(C)CC[C@]23C)[C@@]1(C)N=C=O`, for which the inhibition at 10 µM in test [7] was 30%; in test [8], 22%; in [9] it was 0%; in test [10], 0%; in [11] it was 0%.
As for `CC(=O)O[C@@H]1CC[C@]2(C)[C@H]3C(=O)C=C4[C@@H]5[C@@H](C)[C@H](C)CC[C@]5(C)CC[C@@]4(C)[C@]3(C)CC[C@H]2[C@@]1(C)N`, in test [6], the outcome was Active. In addition, the inhibition at 10 µM in [7] is 1%; in [8], 21%; in test [9] it was 72%; in test [10], 16%; in [11] it was 55%.
For `COC(=O)[C@@]1(C)C(=O)CC[C@]2(C)[C@H]3C(=O)C=C4[C@@H]5[C@@H](C)[C@H](C)CC[C@]5(C)CC[C@@]4(C)[C@]3(C)CC[C@@H]12`, the inhibition at 10 µM in [7] was 3%; in test [8], 5%; in [9] it was 2%; in test [10] it was 13%; in test [11], 20%.
For `CCC(=O)N[C@]1(C)[C@@H]2CC[C@]3(C)[C@H](CC=C4[C@@H]5[C@@H](C)[C@H](C)CC[C@]5(C)CC[C@]43C)[C@@]2(C)CC[C@H]1OC(=O)CC`, the inhibition at 10 µM in test [7] turned out to be 35%; in [8] it was 0%; in test [9] it was 0%; in [10] it was 8%; in [11] it was 9%.
Regarding `C[C@H]1[C@H](C)CC[C@]2(C)CC[C@]3(C)C(=CC(=O)[C@@H]4[C@@]5(C)CC[C@H](O)[C@](C)(N)[C@@H]5CC[C@]43C)[C@H]12`, the inhibition at 10 µM stood at 17% in [7]; 0% in [8]; 7% in test [9]; 0% in test [10]; 0% in [11].
